# ChEMBL document CHEMBL2331220, “Benzimidazole clubbed with triazolo-thiadiazoles and triazolo-thiadiazines: new anticancer agents” (2013)
# Experiments:
# Type in all cases: functional
# MDA-MB-435 = experiment: Cytotoxicity against human MDA-MB-435 cells after 48 hrs by SRB assay; conditions: MDA-MB-435, 48 h
# Procedure, shortened: (§1)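 NCI 60-line five-dose screen. Cells were preincubated 24 h at 37 °C under 5% CO2 and 100% humidity, and time-zero plates were TCA-fixed when compound was added. Five 10-fold concentrations (0.01–100) were tested for 48 h. Cells were fixed with cold TCA (final 10%, 60 min, 4 °C), stained with 0.4% SRB for 10 min, and read at 515 nm. GI50, TGI and LC50 came from growth-percentage formulas, with out-of-range values given as > or <.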
# HOP-62 = experiment: Cytotoxicity against human HOP62 cells after 48 hrs by SRB assay; conditions: HOP-62, 48 h; procedure, shortened: as §1
# RXF 393 = experiment: Cytotoxicity against human RXF393 cells after 48 hrs by SRB assay; conditions: RXF 393, 48 h; procedure, shortened: as §1
# SK-MEL-2 = experiment: Cytotoxicity against human SK-MEL-2 cells after 48 hrs by SRB assay; conditions: SK-MEL-2, 48 h; procedure, shortened: as §1
# U-251 = experiment: Cytotoxicity against human U251 cells after 48 hrs by SRB assay; conditions: U-251, 48 h
# Procedure, shortened: (§2)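 NCI 60-line five-dose screen: cells plated, held 24 h at 37 °C, 5% CO₂ before treatment, with a TCA-fixed time-zero plate. Five final concentrations (0.01–100 µM, 10-fold dilutions) for 48 h. Cells fixed with cold TCA (10% final) and stained with 0.4% SRB in 1% acetic acid. Dye dissolved in 10 mM Tris and read at 515 nm. GI₅₀, TGI and LC₅₀ taken from percent-growth curves.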
# T47D = experiment: Cytotoxicity against human T47D cells after 48 hrs by SRB assay; procedure, shortened: as §2
# CAKI-1 = experiment: Cytotoxicity against human Caki1 cells after 48 hrs by SRB assay; conditions: CAKI-1, 48 h; procedure, shortened: as §1
# IGROV-1 [1] = experiment: Growth inhibition of human IGROV1 cells at 10 uM after 48 hrs by SRB assay relative to control; conditions: IGROV-1, 48 h, read-out: GI
# Procedure, shortened: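 NCI single-dose primary screen: compound added at 1 × 10⁻⁵ M, cultures incubated 48 h. Protein stained with sulforhodamine B. Result given as percent growth of treated cells relative to untreated controls, where negative values mean cell kill.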
# 786-0 = experiment: Cytotoxicity against human 786-0 cells after 48 hrs by SRB assay; conditions: 786-0, 48 h; procedure, shortened: as §1
# OVCAR-3 = experiment: Cytotoxicity against human OVCAR3 cells after 48 hrs by SRB assay; conditions: OVCAR-3, 48 h; procedure, shortened: as §1
# NCI-H226 = experiment: Cytotoxicity against human NCI-H226 cells after 48 hrs by SRB assay; conditions: NCI-H226, 48 h; procedure, shortened: as §1
# IGROV-1 [2] = experiment: Cytotoxicity against human IGROV1 cells assessed as cell growth at 10 uM after 48 hrs by SRB assay relative to control; conditions: IGROV-1, 48 h, read-out: Activity
# Procedure, shortened: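 Single-dose NCI screen. Compound was added at 1 × 10^-5 M and cultures were incubated 48 h. End point was sulforhodamine B protein staining, reported as percent growth of treated cells versus untreated control cells.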
# RPMI-8226 = experiment: Cytotoxicity against human RPMI8226 cells after 48 hrs by SRB assay; conditions: RPMI-8226, 48 h; procedure, shortened: as §1
# COLO 205 = experiment: Cytotoxicity against human COLO205 cells after 48 hrs by SRB assay; conditions: COLO 205, 48 h; procedure, shortened: as §1
# SF-539 = experiment: Cytotoxicity against human SF539 cells after 48 hrs by SRB assay; conditions: SF-539, 48 h; procedure, shortened: as §1
# ACHN = experiment: Cytotoxicity against human ACHN cells after 48 hrs by SRB assay; procedure, shortened: as §1
# SK-OV-3 = experiment: Cytotoxicity against human SKOV3 cells after 48 hrs by SRB assay; conditions: SK-OV-3, 48 h; procedure, shortened: as §2
# PC-3 = experiment: Cytotoxicity against human PC3 cells after 48 hrs by SRB assay; conditions: PC-3, 48 h; procedure, shortened: as §1
# [3] = read-out: LC50 (the source's name)
# [4] = read-out: pLC50 (the source's name) (converted)
compound,measurement,setting,value
O=C(CCc1nnc2sc(-c3ccc(Cl)cc3Cl)nn12)c1nc2ccccc2[nH]1,GI50,MDA-MB-435; read-out: GI50,265 nM
same,TGI,MDA-MB-435; read-out: TGI,842 nM
same,GI50,MDA-MB-435; read-out: pGI50 (converted),263 nM
same,TGI,MDA-MB-435; read-out: pTGI (converted),851 nM
same,GI50,HOP-62; read-out: GI50,576 nM
same,CC50,HOP-62; [3],6160 nM
same,TGI,HOP-62; read-out: TGI,2120 nM
same,GI50,HOP-62; read-out: pGI50 (converted),575 nM
same,CC50,HOP-62; [4],6170 nM
same,TGI,HOP-62; read-out: pTGI (converted),2140 nM
same,GI50,RXF 393; read-out: GI50,674 nM
same,CC50,RXF 393; [3],4550 nM
same,TGI,RXF 393; read-out: TGI,1990 nM
same,GI50,RXF 393; read-out: pGI50 (converted),676 nM
same,CC50,RXF 393; [4],4570 nM
same,TGI,RXF 393; read-out: pTGI (converted),2000 nM
same,GI50,SK-MEL-2; read-out: GI50,1760 nM
same,CC50,SK-MEL-2; [3],> 100000 nM
same,TGI,SK-MEL-2; read-out: TGI,6670 nM
same,GI50,SK-MEL-2; read-out: pGI50 (converted),1780 nM
same,CC50,SK-MEL-2; [4],> 100000 nM
same,TGI,SK-MEL-2; read-out: pTGI (converted),6610 nM
same,GI50,U-251; read-out: GI50,1280 nM
same,CC50,U-251; [3],5340 nM
same,TGI,U-251; read-out: TGI,2610 nM
same,GI50,U-251; read-out: pGI50 (converted),1290 nM
same,CC50,U-251; [4],5370 nM
same,TGI,U-251; read-out: pTGI (converted),2630 nM
same,GI50,T47D; read-out: GI50,753 nM
same,LC50 (concentration giving 50% net cell kill),T47D; read-out: LC50,7060 nM
same,TGI,T47D; read-out: TGI,2510 nM
same,GI50,T47D; read-out: pGI50 (converted),759 nM
same,LC50 (concentration giving 50% net cell kill),T47D; read-out: pLC50 (converted),7080 nM
same,TGI,T47D; read-out: pTGI (converted),2510 nM
same,GI50,CAKI-1; read-out: GI50,1450 nM
same,TGI,CAKI-1; read-out: TGI,3440 nM
same,GI50,CAKI-1; read-out: pGI50 (converted),1450 nM
same,TGI,CAKI-1; read-out: pTGI (converted),3470 nM
same,inhibition of growth at 10 µM,IGROV-1 [1],≤ 32%
same,GI50,786-0; read-out: GI50,1590 nM
same,LC50,786-0; read-out: LC50,5920 nM
same,TGI,786-0; read-out: TGI,3060 nM
same,GI50,786-0; read-out: pGI50 (converted),1580 nM
same,LC50,786-0; read-out: pLC50 (converted),5890 nM
same,TGI,786-0; read-out: pTGI (converted),3090 nM
same,GI50,OVCAR-3; read-out: GI50,514 nM
same,LC50,OVCAR-3; read-out: LC50,4600 nM
same,TGI,OVCAR-3; read-out: TGI,1800 nM
same,GI50,OVCAR-3; read-out: pGI50 (converted),513 nM
same,LC50,OVCAR-3; read-out: pLC50 (converted),4570 nM
same,TGI,OVCAR-3; read-out: pTGI (converted),1820 nM
same,GI50,NCI-H226; read-out: GI50,244 nM
same,CC50,NCI-H226; [3],2590 nM
same,TGI,NCI-H226; read-out: TGI,696 nM
same,GI50,NCI-H226; read-out: pGI50 (converted),245 nM
same,CC50,NCI-H226; [4],2570 nM
same,TGI,NCI-H226; read-out: pTGI (converted),692 nM
same,growth at 10 µM,IGROV-1 [2],0.38%
same,GI50,RPMI-8226; read-out: GI50,352 nM
same,CC50,RPMI-8226; [3],> 100000 nM
same,TGI,RPMI-8226; read-out: TGI,1760 nM
same,GI50,RPMI-8226; read-out: pGI50 (converted),355 nM
same,CC50,RPMI-8226; [4],> 100000 nM
same,TGI,RPMI-8226; read-out: pTGI (converted),1780 nM
same,GI50,COLO 205; read-out: GI50,767 nM
same,CC50,COLO 205; [3],5500 nM
same,TGI,COLO 205; read-out: TGI,2210 nM
same,GI50,COLO 205; read-out: pGI50 (converted),759 nM
same,CC50,COLO 205; [4],5500 nM
same,TGI,COLO 205; read-out: pTGI (converted),2190 nM
same,GI50,SF-539; read-out: GI50,2170 nM
same,CC50,SF-539; [3],22800 nM
same,TGI,SF-539; read-out: TGI,4860 nM
same,GI50,SF-539; read-out: pGI50 (converted),2190 nM
same,CC50,SF-539; [4],22900 nM
same,TGI,SF-539; read-out: pTGI (converted),4900 nM
same,GI50,ACHN; read-out: GI50,339 nM
same,LC50 (50% lethal concentration),ACHN; read-out: LC50,4670 nM
same,TGI,ACHN; read-out: TGI,1350 nM
same,GI50,ACHN; read-out: pGI50 (converted),339 nM
same,LC50 (50% lethal concentration),ACHN; read-out: pLC50 (converted),4680 nM
same,TGI,ACHN; read-out: pTGI (converted),1350 nM
same,GI50,SK-OV-3; read-out: GI50,1860 nM
same,LC50,SK-OV-3; read-out: LC50,7280 nM
same,TGI,SK-OV-3; read-out: TGI,3680 nM
same,GI50,SK-OV-3; read-out: pGI50 (converted),1860 nM
same,LC50,SK-OV-3; read-out: pLC50 (converted),7240 nM
same,TGI,SK-OV-3; read-out: pTGI (converted),3720 nM
same,GI50,PC-3; read-out: GI50,695 nM
same,LC50 (concentration killing 50% of cells),PC-3; read-out: LC50,> 100000 nM
same,TGI,PC-3; read-out: TGI,3900 nM
same,GI50,PC-3; read-out: pGI50 (converted),692 nM
same,LC50 (concentration killing 50% of cells),PC-3; read-out: pLC50 (converted),> 100000 nM
same,TGI,PC-3; read-out: pTGI (converted),3890 nM
